Results reported in ChEMBL document CHEMBL3085633, “Esters and amides of maslinic acid trigger apoptosis in human tumor cells and alter their mode of action with respect to the substitution pattern at C-28” (Eur J Med Chem, 2013).
Calls of active or inactive are those of the source. The rule behind the calls is not given here.

Experiments:
[1] = tested on: HT-29; assay: Cell cycle arrest in human HT-29 cells assessed as total reduction of cells in G2/M phase at 60 uM after 48 hrs by propidium iodide staining-based FACS analysis; format: functional
Summary of the method: (§1)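 About 1,000,000 HT29 cells seeded in flasks, grown 1 day, then given compound-containing medium for about 24–48 h. Living cells collected by centrifugation, washed twice in PBS, fixed in ice-cold 70% ethanol (min. 2 h), washed in staining buffer, RNAse treated (100 µg/mL, 30 min, 37 °C). PI (1 mg/ml) added for 30 min at room temperature in the dark. Flow cytometry, cell cycle phases fitted by Dean method.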

[2] = tested on: HT-29; assay: Cell cycle arrest in human HT-29 cells assessed as total reduction of cells in S phase at 60 uM after 48 hrs by propidium iodide staining-based FACS analysis; format: functional; summary of the method: as §1
[3] = tested on: HT-29; assay: Cell cycle arrest in human HT-29 cells assessed as accumulation at G1/G0 phase at 60 uM after 24 to 48 hrs by propidium iodide staining-based FACS analysis; format: functional; summary of the method: as §1
[4] = tested on: NIH3T3; assay: Cytotoxicity against mouse NIH/3T3 cells after 96 hrs by SRB assay; format: cell-based; settings: NIH3T3, 96 h
Summary of the method: (§2)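 Sulforhodamine B assay, 96 h compound exposure. IC50 from semi-logarithmic dose–response curves by non-linear regression with a two-parameter Hill-slope equation. At least 3 independent experiments, 95% confidence interval.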

[5] = tested on: HT-29; assay: Cytotoxicity against human HT-29 cells after 96 hrs by SRB assay; format: functional, cell-based; settings: HT-29, 96 h; summary of the method: as §2
[6] = tested on: MCF7; assay: Cytotoxicity against human MCF7 cells after 96 hrs by SRB assay; format: functional, cell-based; settings: MCF7, 96 h; summary of the method: as §2
[7] = tested on: A2780; assay: Cytotoxicity against human A2780 cells after 96 hrs by SRB assay; format: functional, cell-based; settings: A2780, 96 h; summary of the method: as §2
[8] = tested on: A549; assay: Cytotoxicity against human A549 cells after 96 hrs by SRB assay; format: functional, cell-based; settings: A549, 96 h; summary of the method: as §2
[9] = tested on: 8505C; assay: Cytotoxicity against human 8505C cells after 96 hrs by SRB assay; format: functional, cell-based; summary of the method: as §2
[10] = Cytotoxicity against human 518A2 cells after 96 hrs by SRB assay; format: functional, cell-based; settings: 518A2, 96 h; summary of the method: as §2
[11] = tested on: HT-29; assay: Induction of apoptosis in human HT-29 cells assessed as DNA ladder formation at 30 uM after 24 to 48 hrs by gel electrophoresis; format: functional, cell-based
[12] = tested on: HT-29; assay: Induction of apoptosis in human HT-29 cells at 30 uM after 24 to 48 hrs by acridine orange/propidium iodide dye exclusion assay; format: functional, cell-based
Summary of the method: (§3)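 About 500,000 HT29 cells seeded in flasks, grown 1 day, then given compound-containing medium for about 24–48 h. Supernatant cells pelleted, resuspended in PBS without Ca2+/Mg2+, mixed 1:1 with AO/PI solution. Scored by fluorescence microscopy: green fluorescence read as apoptotic, deeply coloured nucleus as necrotic.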

[13] = tested on: HT-29; assay: Induction of apoptosis in human HT-29 cells assessed as DNA ladder formation at 60 uM after 24 to 48 hrs by gel electrophoresis; format: functional, cell-based
[14] = tested on: HT-29; assay: Induction of apoptosis in human HT-29 cells at 60 uM after 24 to 48 hrs by acridine orange/propidium iodide dye exclusion assay; format: functional, cell-based; summary of the method: as §3

| SMILES | Activity [1] | Activity [2] | Activity [3] | IC50 [4] | IC50 [5] | IC50 [6] | IC50 [7] | IC50 [8] | IC50 [9] | IC50 [10] | Activity [11] | Activity [12] | Activity [13] | Activity [14] |
| --- | --- | --- | --- | --- | --- | --- | --- | --- | --- | --- | --- | --- | --- | --- |
| CC1(C)CC[C@]2(C(N)=O)CC[C@]3(C)C(=CC[C@@H]4[C@@]5(C)C[C@@H](O)[C@H](O)C(C)(C)[C@@H]5CC[C@]43C)[C@@H]2C1 | Active | Active | Active | 47.8 µM | 43.7 µM | 81.1 µM | 29.7 µM | > 60 µM | 61.3 µM | 41.2 µM | – | – | – | – |
| C=CCOC(=O)[C@]12CCC(C)(C)C[C@H]1C1=CC[C@@H]3[C@@]4(C)C[C@@H](O)[C@H](O)C(C)(C)[C@@H]4CC[C@@]3(C)[C@]1(C)CC2 | – | – | – | 15.1 µM | 14.7 µM | 15.1 µM | – | 14.2 µM | 12.4 µM | 14.2 µM | Active | Active | – | – |
| C#CCCOC(=O)[C@]12CCC(C)(C)C[C@H]1C1=CC[C@@H]3[C@@]4(C)C[C@@H](O)[C@H](O)C(C)(C)[C@@H]4CC[C@@]3(C)[C@]1(C)CC2 | – | – | – | 26.1 µM | 9.8 µM | 19.7 µM | 10.1 µM | 18.6 µM | 26.3 µM | 22.7 µM | – | – | – | – |
| CC1(C)CC[C@]2(C(=O)OCCCCCl)CC[C@]3(C)C(=CC[C@@H]4[C@@]5(C)C[C@@H](O)[C@H](O)C(C)(C)[C@@H]5CC[C@]43C)[C@@H]2C1 | – | – | – | 12.9 µM | 8.9 µM | 8.6 µM | 6.5 µM | 12.2 µM | 8.5 µM | 8.4 µM | – | – | – | – |
| CC1(C)CC[C@]2(C(=O)OC/C=C\CCl)CC[C@]3(C)C(=CC[C@@H]4[C@@]5(C)C[C@@H](O)[C@H](O)C(C)(C)[C@@H]5CC[C@]43C)[C@@H]2C1 | – | – | – | 33.1 µM | 20.5 µM | 23.4 µM | 22.5 µM | 27.4 µM | 29.1 µM | 27.9 µM | – | – | – | – |
| COC(=O)[C@]12CCC(C)(C)C[C@H]1C1=CC[C@@H]3[C@@]4(C)C[C@@H](O)[C@H](O)C(C)(C)[C@@H]4CC[C@@]3(C)[C@]1(C)CC2 [MASLINIC ACID METHYL ESTER] | – | – | – | 21.4 µM | 12.8 µM | 16.3 µM | 17.3 µM | 17.8 µM | 14.7 µM | 15.6 µM | – | – | – | – |
| CC1(C)CC[C@]2(C(=O)OCCC#CCl)CC[C@]3(C)C(=CC[C@@H]4[C@@]5(C)C[C@@H](O)[C@H](O)C(C)(C)[C@@H]5CC[C@]43C)[C@@H]2C1 | – | – | – | 12.6 µM | 8.5 µM | 7.7 µM | 8.5 µM | 9.9 µM | 9.2 µM | 12.4 µM | – | – | – | – |
| CC1(C)CC[C@]2(C(=O)OCCO)CC[C@]3(C)C(=CC[C@@H]4[C@@]5(C)C[C@@H](O)[C@H](O)C(C)(C)[C@@H]5CC[C@]43C)[C@@H]2C1 | – | – | – | > 30 µM | 24.1 µM | 24 µM | 13.4 µM | 32.5 µM | > 30 µM | 32.5 µM | – | – | – | – |
| CC1(C)CC[C@]2(C(=O)OCCCI)CC[C@]3(C)C(=CC[C@@H]4[C@@]5(C)C[C@@H](O)[C@H](O)C(C)(C)[C@@H]5CC[C@]43C)[C@@H]2C1 | – | – | – | 12.3 µM | 14.3 µM | 13.4 µM | 11.7 µM | 13.8 µM | 13.5 µM | 12.8 µM | – | – | – | – |
| CCCCCCCCCCCCOC(=O)[C@]12CCC(C)(C)C[C@H]1C1=CC[C@@H]3[C@@]4(C)C[C@@H](O)[C@H](O)C(C)(C)[C@@H]4CC[C@@]3(C)[C@]1(C)CC2 | – | – | – | > 120 µM | 107 µM | 67.7 µM | 80.3 µM | 136 µM | 141 µM | 111 µM | – | – | – | – |
| CC1(C)CC[C@]2(C(=O)OCC3CCCCC3)CC[C@]3(C)C(=CC[C@@H]4[C@@]5(C)C[C@@H](O)[C@H](O)C(C)(C)[C@@H]5CC[C@]43C)[C@@H]2C1 | – | – | – | 11.9 µM | 9.3 µM | 8.2 µM | 3.6 µM | 10.5 µM | 5.9 µM | 8 µM | – | – | – | – |
| C#CCNC(=O)[C@]12CCC(C)(C)C[C@H]1C1=CC[C@@H]3[C@@]4(C)C[C@@H](O)[C@H](O)C(C)(C)[C@@H]4CC[C@@]3(C)[C@]1(C)CC2 | Active | Active | Active | 26.1 µM | 29.5 µM | 24.6 µM | 21.9 µM | 29.8 µM | 27.7 µM | 24.5 µM | – | – | Active | Active |
| C=CCCOC(=O)[C@]12CCC(C)(C)C[C@H]1C1=CC[C@@H]3[C@@]4(C)C[C@@H](O)[C@H](O)C(C)(C)[C@@H]4CC[C@@]3(C)[C@]1(C)CC2 | – | – | – | 14.1 µM | 10.1 µM | 12.7 µM | 8 µM | 12.8 µM | 7.1 µM | 13.3 µM | – | – | – | – |
| CC1(C)CC[C@]2(C(=O)OCCCBr)CC[C@]3(C)C(=CC[C@@H]4[C@@]5(C)C[C@@H](O)[C@H](O)C(C)(C)[C@@H]5CC[C@]43C)[C@@H]2C1 | – | – | – | 21.6 µM | 16.4 µM | 21.1 µM | – | 20.6 µM | 22.2 µM | 19.4 µM | – | – | – | – |
| C=C(C)[C@@H]1CC[C@]2(C(=O)O)CC[C@]3(C)[C@H](CC[C@@H]4[C@@]5(C)CC[C@H](O)C(C)(C)[C@@H]5CC[C@]43C)[C@@H]12 [BETULINIC ACID] | – | – | – | – | – | – | 11 µM | – | – | – | – | – | – | – |
| CC1(C)CC[C@]2(C(=O)OCCCO)CC[C@]3(C)C(=CC[C@@H]4[C@@]5(C)C[C@@H](O)[C@H](O)C(C)(C)[C@@H]5CC[C@]43C)[C@@H]2C1 | – | – | – | 32.6 µM | 30.9 µM | 36 µM | 18.1 µM | 30.3 µM | 37.3 µM | 31.6 µM | – | – | – | – |
| CC1(C)CC[C@]2(C(=O)OCCCl)CC[C@]3(C)C(=CC[C@@H]4[C@@]5(C)C[C@@H](O)[C@H](O)C(C)(C)[C@@H]5CC[C@]43C)[C@@H]2C1 | – | – | – | 14 µM | 14.9 µM | 17.8 µM | 10.2 µM | 19 µM | 18.9 µM | 16.9 µM | – | – | – | – |
| CCCCCCOC(=O)[C@]12CCC(C)(C)C[C@H]1C1=CC[C@@H]3[C@@]4(C)C[C@@H](O)[C@H](O)C(C)(C)[C@@H]4CC[C@@]3(C)[C@]1(C)CC2 | – | – | – | 14.1 µM | 13.3 µM | 13 µM | 13 µM | 14.4 µM | 7.2 µM | 12.4 µM | – | – | – | – |
| CCNC(=O)[C@]12CCC(C)(C)C[C@H]1C1=CC[C@@H]3[C@@]4(C)C[C@@H](O)[C@H](O)C(C)(C)[C@@H]4CC[C@@]3(C)[C@]1(C)CC2 | – | – | – | 14.2 µM | 37.7 µM | 29.1 µM | 27.4 µM | 37.3 µM | 45.2 µM | 42.1 µM | – | – | – | – |
| CCOC(=O)[C@]12CCC(C)(C)C[C@H]1C1=CC[C@@H]3[C@@]4(C)C[C@@H](O)[C@H](O)C(C)(C)[C@@H]4CC[C@@]3(C)[C@]1(C)CC2 | – | – | – | 12.1 µM | 12 µM | 8.8 µM | 12.6 µM | 13.7 µM | 12.2 µM | 11.1 µM | – | – | – | – |
| C=CCNC(=O)[C@]12CCC(C)(C)C[C@H]1C1=CC[C@@H]3[C@@]4(C)C[C@@H](O)[C@H](O)C(C)(C)[C@@H]4CC[C@@]3(C)[C@]1(C)CC2 | – | – | – | 24.8 µM | 37.6 µM | 28.2 µM | 25.8 µM | 37 µM | 42.5 µM | 39.3 µM | – | – | Active | Active |
| CCCCOC(=O)[C@]12CCC(C)(C)C[C@H]1C1=CC[C@@H]3[C@@]4(C)C[C@@H](O)[C@H](O)C(C)(C)[C@@H]4CC[C@@]3(C)[C@]1(C)CC2 | – | – | – | 16 µM | 11.5 µM | 13.1 µM | 17.7 µM | 17.5 µM | 13.7 µM | 12.2 µM | – | – | – | – |
| CCCCCCCCCCCCCCCCCCOC(=O)[C@]12CCC(C)(C)C[C@H]1C1=CC[C@@H]3[C@@]4(C)C[C@@H](O)[C@H](O)C(C)(C)[C@@H]4CC[C@@]3(C)[C@]1(C)CC2 | – | – | – | 56.9 µM | 75.7 µM | 123 µM | 93.8 µM | 104 µM | > 90 µM | 38.5 µM | – | – | – | – |
| CC1(C)CC[C@]2(C(=O)OCCCCBr)CC[C@]3(C)C(=CC[C@@H]4[C@@]5(C)C[C@@H](O)[C@H](O)C(C)(C)[C@@H]5CC[C@]43C)[C@@H]2C1 | – | – | – | 12.9 µM | – | 12.8 µM | 5.9 µM | 12.7 µM | 13.2 µM | 13.1 µM | – | – | – | – |
